What was measured:
[1] = system: Blood; assay: Biodistribution in Sprague-Dawley rat blood at 1.48 to 2.22 MBq, iv measured at 5 mins by gamma counting analysis; type: ADME, organism-based; settings: in vivo
In short: (§1)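 Male Sprague-Dawley rats (250 - 400 g), tail-vein injection of 1.48 - 2.22 MBq radiotracer under 2.5% isoflurane in oxygen; n=4 per time point, euthanized at 5, 30 and 60 min p.i. Brain regions obtained by gross dissection; peripheral tissues collected. Samples weighed, gamma-counted against a diluted-injectate standard; %ID/g calculated.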

[2] = system: Liver; assay: Biodistribution in Sprague-Dawley rat liver at 1.48 to 2.22 MBq, iv measured at 5 mins by gamma counting analysis; type: ADME, organism-based; settings: in vivo; in short: as §1
[3] = system: Kidney; assay: Biodistribution in Sprague-Dawley rat kidney at 1.48 to 2.22 MBq, iv measured at 5 mins by gamma counting analysis; type: ADME, organism-based; settings: in vivo; in short: as §1
[4] = system: Muscle tissue; assay: Biodistribution in Sprague-Dawley rat muscle at 1.48 to 2.22 MBq, iv measured at 5 mins by gamma counting analysis; type: ADME, organism-based; settings: in vivo; in short: as §1
[5] = system: Rattus norvegicus; assay: Biodistribution in Sprague-Dawley rat fat tissue at 1.48 to 2.22 MBq, iv measured at 5 mins by gamma counting analysis; type: ADME, organism-based, Adipose tissue; settings: in vivo; in short: as §1
[6] = system: Bone; assay: Biodistribution in Sprague-Dawley rat bone at 1.48 to 2.22 MBq, iv measured at 5 mins by gamma counting analysis; type: ADME, organism-based, Bone element; settings: in vivo; in short: as §1
[7] = system: Brain; assay: Biodistribution in Sprague-Dawley rat brain at 1.48 to 2.22 MBq, iv measured at 5 mins by gamma counting analysis; type: ADME, organism-based; settings: in vivo; in short: as §1
[8] = system: Blood; assay: Biodistribution in Sprague-Dawley rat blood at 1.48 to 2.22 MBq, iv measured at 30 mins by gamma counting analysis; type: ADME, organism-based; settings: in vivo, 0.5 h; in short: as §1
[9] = system: Liver; assay: Biodistribution in Sprague-Dawley rat liver at 1.48 to 2.22 MBq, iv measured at 30 mins by gamma counting analysis; type: ADME, organism-based; settings: in vivo, 0.5 h; in short: as §1
[10] = system: Kidney; assay: Biodistribution in Sprague-Dawley rat kidney at 1.48 to 2.22 MBq, iv measured at 30 mins by gamma counting analysis; type: ADME, organism-based; settings: in vivo, 0.5 h; in short: as §1
[11] = system: Muscle tissue; assay: Biodistribution in Sprague-Dawley rat muscle at 1.48 to 2.22 MBq, iv measured at 30 mins by gamma counting analysis; type: ADME, organism-based; settings: in vivo, 0.5 h; in short: as §1
[12] = system: Rattus norvegicus; assay: Biodistribution in Sprague-Dawley rat fat tissue at 1.48 to 2.22 MBq, iv measured at 30 mins by gamma counting analysis; type: ADME, organism-based, Adipose tissue; settings: in vivo, 0.5 h; in short: as §1
[13] = system: Bone; assay: Biodistribution in Sprague-Dawley rat bone at 1.48 to 2.22 MBq, iv measured at 30 mins by gamma counting analysis; type: ADME, organism-based, Bone element; settings: in vivo, 0.5 h; in short: as §1
[14] = system: Brain; assay: Biodistribution in Sprague-Dawley rat brain at 1.48 to 2.22 MBq, iv measured at 30 mins by gamma counting analysis; type: ADME, organism-based; settings: in vivo, 0.5 h; in short: as §1
[15] = system: Blood; assay: Biodistribution in Sprague-Dawley rat blood at 1.48 to 2.22 MBq, iv measured at 60 mins by gamma counting analysis; type: ADME, organism-based; settings: in vivo, 1 h; in short: as §1
[16] = system: Liver; assay: Biodistribution in Sprague-Dawley rat liver at 1.48 to 2.22 MBq, iv measured at 60 mins by gamma counting analysis; type: ADME, organism-based; settings: in vivo, 1 h; in short: as §1
[17] = system: Kidney; assay: Biodistribution in Sprague-Dawley rat kidney at 1.48 to 2.22 MBq, iv measured at 60 mins by gamma counting analysis; type: ADME, organism-based; settings: in vivo, 1 h; in short: as §1
[18] = system: Muscle tissue; assay: Biodistribution in Sprague-Dawley rat muscle at 1.48 to 2.22 MBq, iv measured at 60 mins by gamma counting analysis; type: ADME, organism-based; settings: in vivo, 1 h; in short: as §1
[19] = system: Rattus norvegicus; assay: Biodistribution in Sprague-Dawley rat fat tissue at 1.48 to 2.22 MBq, iv measured at 60 mins by gamma counting analysis; type: ADME, organism-based, Adipose tissue; settings: in vivo, 1 h; in short: as §1
[20] = system: Bone; assay: Biodistribution in Sprague-Dawley rat bone at 1.48 to 2.22 MBq, iv measured at 60 mins by gamma counting analysis; type: ADME, organism-based, Bone element; settings: in vivo, 1 h; in short: as §1
[21] = system: Brain; assay: Biodistribution in Sprague-Dawley rat brain at 1.48 to 2.22 MBq, iv measured at 60 mins by gamma counting analysis; type: ADME, organism-based; settings: in vivo, 1 h; in short: as §1
[22] = system: Striatum; assay: Biodistribution in Sprague-Dawley rat striatum at 1.48 to 2.22 MBq, iv measured at 30 mins by gamma counting analysis; type: ADME, organism-based; settings: in vivo, 0.5 h; in short: as §1
[23] = Ratio of drug level in striatum to cerebellum in Sprague-Dawley rat at 1.48 to 2.22 MBq, iv measured at 5 to 30 mins by gamma counting analysis; type: ADME, organism-based; settings: in vivo
In short: (§2)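 Striatum, cerebellum and cortex obtained by gross dissection from Sprague-Dawley rats (250 - 400 g, n=4 per time point) after tail-vein injection of 1.48 - 2.22 MBq under isoflurane anesthesia. Tissues weighed and gamma-counted with an injectate standard to give %ID/g; ratios taken from striatal versus non-target uptake.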

[24] = system: Nucleic Acid; assay: Ratio of drug level in striatum to cortex in Sprague-Dawley rat at 1.48 to 2.22 MBq, iv measured at 5 to 30 mins by gamma counting analysis; type: ADME, organism-based; settings: in vivo; in short: as §2

| Compound | Drug uptake [1] [% ID/g] | Drug uptake [2] [% ID/g] | Drug uptake [3] [% ID/g] | Drug uptake [4] [% ID/g] | Drug uptake [5] [% ID/g] | Drug uptake [6] [% ID/g] | Drug uptake [7] [% ID/g] | Drug uptake [8] [% ID/g] | Drug uptake [9] [% ID/g] | Drug uptake [10] [% ID/g] | Drug uptake [11] [% ID/g] | Drug uptake [12] [% ID/g] | Drug uptake [13] [% ID/g] | Drug uptake [14] [% ID/g] | Drug uptake [15] [% ID/g] | Drug uptake [16] [% ID/g] | Drug uptake [17] [% ID/g] | Drug uptake [18] [% ID/g] | Drug uptake [19] [% ID/g] | Drug uptake [20] [% ID/g] | further results |
| --- | --- | --- | --- | --- | --- | --- | --- | --- | --- | --- | --- | --- | --- | --- | --- | --- | --- | --- | --- | --- | --- |
| Cn1cc(-c2ccncc2)c(-c2ccc(OCc3cc([18F])c4ccccc4n3)cc2)n1 | 0.353 | 6.87 | 1.887 | 0.339 | 0.404 | 0.522 | 0.41 | 0.376 | 3 | 1.034 | 0.236 | 0.576 | 4.035 | 0.191 | 0.15 | 1.6 | 0.533 | 0.092 | 0.477 | 6.3 | Drug uptake [21]: 0.125 % ID/g; Drug uptake [22]: Active; Ratio [23]: > 2; Ratio [24]: > 2 |
| Cn1cc(-c2ccncc2)c(-c2ccc(OCc3cc(OCCOCCOCC[18F])c4ccccc4n3)cc2)n1 | 0.699 | 4.74 | 5.969 | 0.419 | 0.225 | 0.487 | 0.353 | 0.771 | 1.53 | 1.793 | 0.488 | 0.254 | 0.441 | 0.509 | 0.646 | 0.527 | 1.037 | 0.379 | 0.123 | 0.49 | Drug uptake [21]: 0.421 % ID/g; Drug uptake [22]: Active |
| Cn1cc(-c2ccncc2)c(-c2ccc(OCc3cc(C[18F])c4ccccc4n3)cc2)n1 | 0.471 | 10.16 | 1.799 | 0.227 | 0.343 | 0.421 | 0.128 | 0.416 | 4.01 | 1.351 | 0.174 | 0.352 | 4.055 | 0.094 | 0.201 | 3.1 | 0.573 | 0.107 | 0.222 | 5.62 | Drug uptake [21]: 0.069 % ID/g; Drug uptake [22]: Active; Ratio [23]: > 2; Ratio [24]: > 2 |

Continued, in another order:

| Drug uptake [1] [% ID/g] | Drug uptake [2] [% ID/g] | Drug uptake [3] [% ID/g] | Drug uptake [4] [% ID/g] | Drug uptake [5] [% ID/g] | Drug uptake [6] [% ID/g] | Drug uptake [7] [% ID/g] | Drug uptake [8] [% ID/g] | Drug uptake [9] [% ID/g] | Drug uptake [10] [% ID/g] | Drug uptake [11] [% ID/g] | Drug uptake [12] [% ID/g] | Drug uptake [13] [% ID/g] | Drug uptake [14] [% ID/g] | Drug uptake [15] [% ID/g] | Drug uptake [16] [% ID/g] | Drug uptake [17] [% ID/g] | Drug uptake [18] [% ID/g] | Drug uptake [19] [% ID/g] | Drug uptake [20] [% ID/g] | Compound | further results |
| --- | --- | --- | --- | --- | --- | --- | --- | --- | --- | --- | --- | --- | --- | --- | --- | --- | --- | --- | --- | --- | --- |
| 0.459 | 9.99 | 2.471 | 0.223 | 0.22 | 0.222 | 0.114 | 0.345 | 5.67 | 1.364 | 0.178 | 0.491 | 1.418 | 0.046 | 0.345 | 6.79 | 1.216 | 0.103 | 0.368 | 2.037 | Cn1cc(-c2ccncc2)c(-c2ccc(OCc3cc(CCC[18F])c4ccccc4n3)cc2)n1 | Drug uptake [21]: 0.026 % ID/g; Drug uptake [22]: Active; Ratio [23]: > 2; Ratio [24]: > 2 |
| 0.44 | 3.99 | 0.981 | 0.155 | 0.139 | 0.133 | 0.213 | 0.424 | 0.987 | 0.632 | 0.265 | 0.139 | 0.17 | 0.353 | 0.401 | 0.554 | 0.485 | 0.228 | 0.066 | 0.337 | Cn1cc(-c2ccncc2)c(-c2ccc(OCc3cc(COCC[18F])c4ccccc4n3)cc2)n1 | Drug uptake [21]: 0.343 % ID/g; Drug uptake [22]: Active |

Reference: ChEMBL document CHEMBL3627597, “Synthesis of Fluorine-Containing Phosphodiesterase 10A (PDE10A) Inhibitors and the In Vivo Evaluation of F-18 Labeled PDE10A PET Tracers in Rodent and Nonhuman Primate” (J Med Chem, 2015)
